Measured values of several laboratories.
Compare with care: the assays were run in different laboratories.
ADRA1A: Alpha-1A adrenergic receptor (ADRA1A, Homo sapiens, UniProt P35348)
MAOA: Amine oxidase [flavin-containing] A (MAOA, Homo sapiens, UniProt P21397)
rep papain-like protease: Replicase polyprotein 1ab, papain-like protease (rep, Severe acute respiratory syndrome coronavirus 2, UniProt P0DTD1)
rep helicase: Replicase polyprotein 1ab, helicase (rep, Severe acute respiratory syndrome coronavirus 2, UniProt P0DTD1)

SMILES	target	effect on	mode	technique	endpoint	result
Brc1ccc2c(c1)C(c1ccccn1)=NCc1c(-c3cnco3)ncn1-2	Translocator protein (Tspo, Rattus norvegicus, UniProt P16257)	ligand displacement		radioligand	Ki	0.331 µM
COC(=O)c1cc(N(C)C(=O)c2ccn3ncc(-c4ccc(C(=O)O)cc4)c3c2)ccc1Cl	ADRA1A	cell-free assay			IC50	> 30 µM
C#CCN(C)CCCCCCOc1cccc(CN(C)c2c3c(nc4ccc(C)cc24)CCCC3)c1	MAOA	enzyme activity	inhibitor	fluorescence	IC50	4.87 µM
Cc1cc(Nc2ncc(Cl)c(Nc3ccccc3S(=O)(=O)C(C)C)n2)c(OC(C)C)cc1C1CCNCC1	rep papain-like protease	enzyme activity	inhibitor	FRET	IC50	19.5 µM
CCC(C(=O)Nc1cc(NC2CCOC2)ccc1C)n1cc(Cl)cc2nc(SCc3ccc(F)cc3)nc1-2 (stereo not shown)	rep papain-like protease	enzyme activity	inhibitor		IC50	0.169 µM
CNC(=O)c1ccc(-c2cnn3ccc(C(=O)N(C)c4ccc(Cl)c(C(=O)OC)c4)cc23)cc1	ADRA1A	cell-free assay			IC50	> 30 µM
CCC(C(=O)Nc1cc(NC2COC2)ccc1C)n1cc(F)cc2nc(SCc3ccc(F)cc3)nc1-2 (stereo not shown)	rep papain-like protease	enzyme activity	inhibitor		IC50	0.436 µM
CSCCNc1nc(SCCC(F)(F)F)nc2c1ncn2[C@@H]1O[C@H](COP(=O)(O)OP(=O)(O)C(Cl)(Cl)P(=O)(O)O)[C@@H](O)[C@H]1O	rep helicase	enzyme activity	inhibitor		IC50	> 100 µM
CCCNC(=O)[C@H]1O[C@@H]1C(=O)N[C@H](C(=O)N1CCC[C@H]1C(=O)O)[C@@H](C)CC	rep papain-like protease	enzyme activity	inhibitor	FRET	IC50	170 µM
C#CCN(C)CCCCCCCCOc1cccc(CN(C)c2c3c(nc4ccc(F)cc24)CCCC3)c1	MAOA	enzyme activity	inhibitor	fluorescence	IC50	61.3 µM
COc1ccc2cc1Oc1ccc(cc1)C[C@H]1c3c(cc4c(c3Oc3cc5c(cc3OC)CCN(C)[C@@H]5C2)OCO4)CCN1C	rep helicase	enzyme activity	inhibitor		IC50	4.5 µM
CCCC(C(=O)Nc1cc(NC2CNC2)ccc1C)n1cccc2nc(SCc3ccc(F)cc3)nc1-2 (stereo not shown)	rep papain-like protease	enzyme activity	inhibitor		IC50	1.48 µM
C#CCN(C)CCOc1cccc(CN(C)c2c3c(nc4ccccc24)CCCC3)c1	MAOA	enzyme activity	inhibitor	fluorescence	IC50	10.3 µM
